The target in assay [1] is T1, Fatty-acid amide hydrolase 1 (Rattus norvegicus, UniProt P97612).
T1 sequence (P97612 whole entry): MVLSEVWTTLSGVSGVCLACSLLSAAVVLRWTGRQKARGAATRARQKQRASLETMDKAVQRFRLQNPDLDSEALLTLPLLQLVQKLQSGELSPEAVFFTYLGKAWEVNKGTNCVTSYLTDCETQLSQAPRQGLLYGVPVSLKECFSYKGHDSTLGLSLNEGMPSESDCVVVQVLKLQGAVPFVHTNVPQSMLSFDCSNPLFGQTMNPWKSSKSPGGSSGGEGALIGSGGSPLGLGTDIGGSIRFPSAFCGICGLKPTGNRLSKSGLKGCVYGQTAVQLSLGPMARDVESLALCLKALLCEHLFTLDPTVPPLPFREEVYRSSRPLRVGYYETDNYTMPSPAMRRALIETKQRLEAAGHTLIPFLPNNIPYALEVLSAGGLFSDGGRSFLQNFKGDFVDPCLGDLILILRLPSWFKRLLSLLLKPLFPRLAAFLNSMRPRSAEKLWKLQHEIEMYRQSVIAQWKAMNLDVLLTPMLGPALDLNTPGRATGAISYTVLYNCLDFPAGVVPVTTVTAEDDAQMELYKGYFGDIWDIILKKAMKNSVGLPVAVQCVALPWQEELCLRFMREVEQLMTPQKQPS
The assay is described as follows: Inhibition of rat brain FAAH assessed as hydrolysis of [14C]AEA to [14C]Ethanolamine incubated for 30 mins by scintillation counting method.

Assay [2] has as its target T2, Transient receptor potential cation channel subfamily V member 1 (Homo sapiens, UniProt Q8NER1). The assay can be described thus: Agonist activity at recombinant human TRPV1 channel expressed in HEK293 cells assessed as increase in intracellular Ca2+ concentration by Fluo-4-AM dye based spectrofluorimetry relative to ionomycin. Format: cell-based. In outline: (§1)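 HEK293 cells stably expressing human TRPV1, grown in MEM with non-essential amino acids, 10% FBS and 2 mM glutamine at 37 °C, 5% CO2. Cells loaded 1 h at room temperature with Fluo-4-AM (4 µM), washed into Tyrode's buffer pH 7.4, about 100,000 cells per stirred cuvette. Fluorescence (ex 488/em 516 nm) read at 25 °C. Efficacy normalised to 4 µM ionomycin, with wild-type HEK293 response subtracted when significant. EC50 from GraphPad; n = 4.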

The target of assay [3] is T2, Transient receptor potential cation channel subfamily V member 1. The assay can be described thus: Antagonist activity at recombinant human TRPV1 channel expressed in HEK293 cells assessed as inhibition of capsiacin-induced Ca2+ flux preincubated for 5 mins followed by capsiacin challenge by Fluo-4-AM dye based spectrofluorimetry. The class given is cell-based. In outline: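 Fluo-4-loaded HEK293 cells stably expressing human TRPV1, in Tyrode's buffer pH 7.4, read at 25 °C (ex 488/em 516 nm). Test compound added to the cuvette 5 min before 0.1 µM capsaicin. IC50 taken as half-maximal inhibition of capsaicin-induced [Ca2+]i rise, calculated in GraphPad; mean of n = 4.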
A general note: Calcium flux is commonly read through the fluorescence of an indicator in the cells.

For assay [4] the target is unchanged. The assay can be described thus: Agonist activity at recombinant human TRPV1 channel expressed in HEK293 cells assessed as increase in intracellular Ca2+ concentration by Fluo-4-AM dye based spectrofluorimetry. Format: cell-based. In outline:
as §1

The target is the same in assay [5]. The assay can be described thus: Antagonist activity at recombinant human TRPV1 channel expressed in HEK293 cells assessed as inhibition of capsiacin-induced Ca2+ flux by Fluo-4 dye based spectrofluorimetry assay.

SMILES strings stand for the structures.

T2 sequence (Q8NER1 whole entry): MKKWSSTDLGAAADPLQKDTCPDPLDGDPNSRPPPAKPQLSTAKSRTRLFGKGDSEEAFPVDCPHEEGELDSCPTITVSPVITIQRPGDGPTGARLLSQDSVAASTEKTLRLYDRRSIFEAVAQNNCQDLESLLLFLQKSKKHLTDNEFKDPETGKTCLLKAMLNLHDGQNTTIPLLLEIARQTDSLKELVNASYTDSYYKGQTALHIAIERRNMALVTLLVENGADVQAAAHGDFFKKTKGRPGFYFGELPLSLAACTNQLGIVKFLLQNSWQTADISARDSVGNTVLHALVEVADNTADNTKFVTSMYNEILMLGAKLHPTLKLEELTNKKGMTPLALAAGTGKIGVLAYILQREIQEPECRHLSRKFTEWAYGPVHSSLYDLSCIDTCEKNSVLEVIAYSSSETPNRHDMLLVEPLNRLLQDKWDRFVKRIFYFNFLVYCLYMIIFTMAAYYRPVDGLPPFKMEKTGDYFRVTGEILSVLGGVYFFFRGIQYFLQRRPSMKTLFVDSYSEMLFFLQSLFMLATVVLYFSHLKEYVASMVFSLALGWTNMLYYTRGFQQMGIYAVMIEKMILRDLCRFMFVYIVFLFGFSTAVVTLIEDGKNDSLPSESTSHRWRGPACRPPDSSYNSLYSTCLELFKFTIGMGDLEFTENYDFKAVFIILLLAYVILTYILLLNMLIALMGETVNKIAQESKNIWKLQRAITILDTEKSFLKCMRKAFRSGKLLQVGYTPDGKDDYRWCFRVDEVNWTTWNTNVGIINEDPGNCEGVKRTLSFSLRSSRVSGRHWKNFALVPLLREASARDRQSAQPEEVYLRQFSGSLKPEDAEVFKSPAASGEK

For `O=C(Cc1ccc(-c2ccccc2)cc1)Nc1ccc(B(O)O)cc1`, the 50% inhibitory concentration (IC50) in assay [1] and in assay [3] was over 10000 nM in each case. For the same compound, the Efficacy in assay [2] was under 10%.
For `CC(C)(C)c1ccc(NC(=O)Cc2ccc(B(O)O)cc2)cc1`, the IC50 in assay [1] and in assay [3] was over 10000 nM throughout. In addition, the Efficacy in assay [2] was under 10%.
In the case of `O=C(Oc1ccc(C(F)(F)F)cc1)N1CCN(c2ncccc2C(F)(F)F)CC1`, the Efficacy in assay [2] is under 10%.
In the case of `O=C(CCCCCc1ccccc1)NCc1ccc(B(O)O)cc1`, the EC50 (usually the concentration needed to bring the measured effect to its halfway point) in assay [4] worked out at 1530 nM. Moreover, the IC50 (as a rule, the concentration that inhibits the measured activity by half) in assay [1] stood at 1080 nM; in assay [3] it was 2890 nM. Further, the Efficacy in assay [2] worked out at 41.1%.
In the case of `O=C(Cc1ccc(B(O)O)cc1)NCCCCCCCc1ccccc1`, the EC50 in assay [4] came out at 370 nM. Besides, the figures for the IC50 in assay [1] and in assay [3] were 250 nM and 370 nM, respectively. Further, the Efficacy in assay [2] was 52.5%.
On to `O=C(Nc1ccc(-c2ccccc2)cc1)c1ccc(B(O)O)cc1`, for which the EC50 in assay [4] was found to be 3970 nM. In addition, the results for the half-maximal inhibitory concentration (IC50) in assay [1] and in assay [3] were 150 nM and over 10000 nM, respectively. Besides, the Efficacy in assay [2] is 12.5%.
For `O=C(Cc1ccccc1)NCCCCCCCc1ccccc1`, in that order: 660 nM, over 10000 nM, 1210 nM and 54.6%.
With `O=C(NCc1ccc(-c2ccccc2)cc1)c1ccc(B(O)O)cc1`, the IC50 was 1860 nM in assay [1] and over 10000 nM in assay [3]. Moreover, the Efficacy in assay [2] was under 10%.
For `O=C(/C=C/c1ccc(Cl)cc1)Nc1cccc(B(O)O)c1`, in that order: over 10000 nM, 41 nM and under 10%.
In the case of `O=C(CCCCCCCc1ccccc1)Nc1ccc(B(O)O)cc1`, the values for the half-inhibitory concentration (IC50) in assay [1] and in assay [3] were 390 nM and over 10000 nM, respectively. For the same compound, the Efficacy in assay [2] was under 10%.
Take `O=C(NCCc1ccc(O)cc1)c1ccc(B(O)O)cc1`: the IC50 in assay [1] and in assay [3] was over 10000 nM in each case. Also, the Efficacy in assay [2] is under 10%.
As for `O=C(NCCCCc1ccccc1)c1ccc(B(O)O)cc1`, the IC50 in assay [1] was 580 nM; in assay [3], over 10000 nM. The Efficacy in assay [2] is under 10%.
For the compound `O=C(Cc1ccc(B(O)O)cc1)NCCCCc1ccccc1`, in assay [4], the EC50 is 1990 nM. For the same compound, the figures for the IC50 in assay [1] and in assay [3] were 1170 nM and 2190 nM, respectively. Further, the Efficacy in assay [2] is 44.9%.
Take `COc1cc(CNC(=O)CCCCCc2ccccc2)ccc1B(O)O`: the EC50 in assay [4] turned out to be 1460 nM. Also, the figures for the IC50 in assay [1] and in assay [3] were 1320 nM and 1530 nM, respectively. In assay [2], the Efficacy was 59.3%.
Consider `O=C(Cc1ccc(B(O)O)cc1)NCc1ccc(-c2ccccc2)cc1`, for which, in assay [4], the EC50 is 310 nM. Besides, the IC50 in assay [1] came to 280 nM; in assay [3] it was 5530 nM. The Efficacy in assay [2] worked out at 27.4%.
For `CC(C)(C)c1ccc(NC(=O)NCc2ccc(B(O)O)cc2)cc1`, the values for the IC50 in assay [1] and in assay [3] were 1990 nM and 4130 nM, respectively. In assay [2], the Efficacy is under 10%.
Take `COc1cccc(NC(=O)/C=C/c2ccc(Cl)cc2)c1`: the IC50 in assay [1] is over 10000 nM; in assay [5] it was 270 nM; in assay [3] it was 190 nM. Further, the Efficacy in assay [2] is under 10%.
Regarding `O=C(CCCCCCCc1ccccc1)NCc1ccc(B(O)O)cc1`, in assay [4], the EC50 amounted to 1000 nM. The IC50 in assay [1] was 470 nM; in assay [3] it was 500 nM. Further, in assay [2], the Efficacy was determined as 54.7%.
`CCCCCCCC/C=C\CCCCCCCC(=O)NCc1ccc(B(O)O)cc1`: the EC50 in assay [4] is 22 nM. In addition, the IC50 is over 10000 nM in assay [1] and 47 nM in assay [3]. For the same compound, the Efficacy in assay [2] turned out to be 42.2%.
Turning to `CC(C)(C)c1ccc(C(=O)Nc2ccc(B(O)O)cc2)cc1`, the EC50 in assay [4] was 520 nM. For the same compound, the results for the half-maximal inhibitory concentration (IC50) in assay [1] and in assay [3] were over 10000 nM and 780 nM, respectively. The Efficacy in assay [2] came out at 39.3%.
Turning to `CCCCCCCCCc1ccc(B(O)O)cc1`, the IC50 in assay [1] is 2920 nM; in assay [3], over 10000 nM. Also, the Efficacy in assay [2] was under 10%.
With `CC(C)(C)c1ccc(NC(=O)Nc2ccc(B(O)O)cc2)cc1`, the IC50 is over 10000 nM in assay [1] and 1950 nM in assay [3]. Besides, in assay [2], the Efficacy was under 10%.
The like results for `O=C(Cc1ccc(B(O)O)cc1)NCc1ccccc1` were, in that order, over 10000 nM, over 10000 nM and under 10%.
As to `O=C(CCc1ccccc1)NCc1ccc(B(O)O)cc1`, in assay [4], the half-maximal effective concentration (EC50) was found to be 320 nM. Also, the IC50 in assay [1] was over 10000 nM; in assay [3] it was 230 nM. Also, the Efficacy in assay [2] came to 60.2%.
For `COc1cc(CNC(=O)CCCCCCCc2ccccc2)ccc1B(O)O`, in that order: 51 nM, 1770 nM, 34 nM and 62.5%.
Consider `O=C(NCc1ccccc1)c1ccc(B(O)O)cc1`, for which the values for the IC50 in assay [1] and in assay [3] were 2870 nM and over 10000 nM, respectively. Also, the Efficacy in assay [2] is under 10%.
In the case of `O=C(Cc1ccc(O)cc1)NCCCCCCCc1ccccc1`, in assay [4], the EC50 was 170 nM. The Efficacy in assay [2] worked out at 64.7%. In addition, the IC50 in assay [3] was found to be 260 nM.
Turning to `CCCCCCCC/C=C\CCCCCCCC(=O)NCc1ccc(B(O)O)c(OC)c1`, in assay [4], the concentration for a half-maximal effect (EC50) was 20 nM. For the same compound, the IC50 is over 10000 nM in assay [1] and 32 nM in assay [3]. For the same compound, the Efficacy in assay [2] was 49.2%.
For `CC(C)(C)c1ccc(NC(=O)c2ccc(B(O)O)cc2)cc1`, the IC50 in assay [1] came to 5500 nM; in assay [3] it was 750 nM. The Efficacy in assay [2] was under 10%.
For `O=C(NCCCCCc1ccccc1)c1ccc(B(O)O)cc1`, in that order: 180 nM, over 10000 nM and under 10%.
Consider `O=C(/C=C/c1ccc(Cl)cc1)NCc1ccc(B(O)O)cc1`, for which the 50% inhibitory concentration (IC50) was 1510 nM in assay [1] and over 10000 nM in assay [3]. For the same compound, in assay [2], the Efficacy is under 10%.
Take `O=C(/C=C/c1ccc(Cl)cc1)Nc1ccc(B(O)O)cc1`: the values for the IC50 in assay [1] and in assay [3] were 560 nM and 1390 nM, respectively. Moreover, the Efficacy in assay [2] is under 10%.
The like results for `O=C(CCCCCc1ccccc1)Nc1ccc(B(O)O)cc1` were, in that order, 570 nM, over 10000 nM and under 10%.
Regarding `OB(O)c1ccc(-c2ccccc2)cc1` [BIPHENYLBORONIC ACID], the IC50 in assay [1] is 790 nM; in assay [3], over 10000 nM. Further, the Efficacy in assay [2] was under 10%.
On to `COc1cc(CNC(=O)Nc2ccc(C(C)(C)C)cc2)ccc1B(O)O`, for which the IC50 in assay [1] was found to be 4280 nM; in assay [3], 8110 nM. Moreover, the Efficacy in assay [2] was under 10%.
Take `O=C(Cc1ccc(B(O)O)cc1)NCCCCCc1ccccc1`: the EC50 in assay [4] amounted to 2250 nM. Moreover, the IC50 in assay [1] amounted to 630 nM; in assay [3], 2530 nM. Besides, in assay [2], the Efficacy was determined as 62.8%.
Consider `O=C(NCc1ccc(B(O)O)cc1)c1ccc(-c2ccccc2)cc1`, for which the half-maximal effective concentration (EC50) in assay [4] was 4230 nM. Moreover, the IC50 in assay [1] was 330 nM; in assay [3] it was 7110 nM. Besides, in assay [2], the Efficacy is 22%.
In the case of `CCCCC/C=C\C/C=C\C/C=C\C/C=C\CCCC(=O)NCCc1c[nH]c2ccc(O)cc12`, the Efficacy in assay [2] is under 10%.

The record behind these values is ChEMBL document CHEMBL3769358, “Arylboronic acids as dual-action FAAH and TRPV1 ligands” (Bioorg Med Chem Lett, 2016).
